Test results from ChEMBL document CHEMBL2176900, “Design and synthesis of a novel series of bicyclic heterocycles as potent γ-secretase modulators” (J Med Chem, 2012).

Legend:
[1] = tested on: Canis familiaris; assay: Antialzheimer activity in beagle dog assessed as amyloid beta 40 level in cerebrospinal fluid at 20 mg/kg, po at 8 hrs by ELISA relative to control
[2] = biological target: Cytochrome P450 3A4 (Homo sapiens, UniProt P08684); assay: Inhibition of CYP3A4 in human liver microsomes using midazolam as substrate; assay type: ADME, Microsome
Cytochrome P450 3A4, sequence (P08684 whole entry): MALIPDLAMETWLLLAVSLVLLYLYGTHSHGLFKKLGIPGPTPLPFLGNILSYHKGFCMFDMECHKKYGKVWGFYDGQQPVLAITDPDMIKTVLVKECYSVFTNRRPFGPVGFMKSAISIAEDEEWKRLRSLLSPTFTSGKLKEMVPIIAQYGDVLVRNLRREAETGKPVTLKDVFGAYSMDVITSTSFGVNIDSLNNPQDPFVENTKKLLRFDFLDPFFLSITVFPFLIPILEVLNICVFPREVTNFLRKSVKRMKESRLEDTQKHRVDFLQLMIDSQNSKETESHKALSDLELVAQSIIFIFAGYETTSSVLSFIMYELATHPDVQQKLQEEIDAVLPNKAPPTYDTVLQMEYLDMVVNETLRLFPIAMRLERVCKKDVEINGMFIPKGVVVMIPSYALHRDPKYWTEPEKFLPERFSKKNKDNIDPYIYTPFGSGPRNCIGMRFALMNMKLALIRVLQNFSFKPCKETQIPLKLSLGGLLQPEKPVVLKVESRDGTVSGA

[3] = tested on: Mus musculus; assay: Inhibition of gamma-secretase in CD1 mouse assessed as total amyloid beta level in brain at 10 mg/kg, po at 4 hrs by ELISA relative to control; assay type: functional; design: scale not given: the % may be the effect or the level left
In short: (§1)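 Fasted male CD1 SPF mice were dosed orally at 10 or 30 mg/kg in 20% Captisol. Right hemisphere was homogenized in 0.4% DEA/50 mM NaCl and the high-speed supernatant neutralized. Aβtotal ELISA used N-terminal JRF/rAβ/2 capture, biotinylated 4G8 and streptavidin-peroxidase, then a fluorogenic substrate (ex 320/em 420 nm). Standards spanned 10000–0.3 pg/mL. Values are % change vs T = 0 h, n = 4.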

[4] = Plasma concentration in beagle dog at 20 mg/kg, po at 24 hrs; assay type: ADME, organism-based, Canis lupus familiaris; design: dose 20 mg/kg, route oral
[5] = Drug uptake in CD1 mouse brain at 30 mg/kg, po at 24 hrs by LC-MS/MS analysis; assay type: ADME, organism-based; design: dose 30 mg/kg, route oral; details: read-out: Drug uptake
In short: (§2)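 Overnight-fasted male CD1 mice received one oral dose (10 or 30 mg/kg) in 20% Captisol. After sacrifice, the left brain hemisphere was stored at −18 °C. Compound level was quantified by a qualified LC-MS/MS method, alongside EDTA plasma spun at 1900g, 4 °C. n = 4 per time point.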

[6] = tested on: Rattus norvegicus; assay: Antialzheimer activity in Sprague-Dawley rat assessed as amyloid beta 37 level in CSF at 10 mg/kg, po at 7 hrs by ELISA relative to control; assay type: functional
In short: (§3)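 Male Sprague-Dawley rats (180-220 g), fasted overnight, were given 10 mg/kg by gastric intubation as a 5 mg/mL suspension in 0.5% methocellulose. At 2, 4, 7 and 25 h, 50 μL CSF was taken from the cisterna magna under isoflurane, then brain was collected. Aβ37/38/40/42 were measured by MesoScale Discovery sandwich immunoassays. Results are mean % change versus T = 0 h, n = 5.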

[7] = biological target: Gamma-secretase; assay: Modulation of gamma-secretase in human SK-N-BE(2) cells expressing wild type APP 695 assessed as reduction in amyloid beta 42 level after overnight incubation by sandwich immunoassay; assay type: cell-based
In short: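 SK-N-BE(2) cells carrying wild-type APP695, plated at 10⁴ cells/well in Ultraculture with glutamine, NEAA, penicillin/streptomycin plus test compound at a range of concentrations. Incubated overnight at 37 °C, 5% CO₂. Supernatant Aβ42 measured by AlphaLisa sandwich immunoassay (JRF/cAβ42/26 capture, biotinylated JRF/AβN/25). IC50 derived from % of maximal Aβ42 without compound. Mean of at least three determinations.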

[8] = tested on: Rattus norvegicus; assay: Antialzheimer activity in Sprague-Dawley rat assessed as amyloid beta 37 level in brain at 10 mg/kg, po at 2 hrs by ELISA relative to control; assay type: functional
In short: as §3

[9] = biological target: Cytochrome P450 2D6 (Homo sapiens, UniProt P10635); assay: Inhibition of CYP2D6 in human liver microsomes using dextrometorphan as substrate; assay type: ADME, Microsome
Cytochrome P450 2D6, sequence (P10635 whole entry): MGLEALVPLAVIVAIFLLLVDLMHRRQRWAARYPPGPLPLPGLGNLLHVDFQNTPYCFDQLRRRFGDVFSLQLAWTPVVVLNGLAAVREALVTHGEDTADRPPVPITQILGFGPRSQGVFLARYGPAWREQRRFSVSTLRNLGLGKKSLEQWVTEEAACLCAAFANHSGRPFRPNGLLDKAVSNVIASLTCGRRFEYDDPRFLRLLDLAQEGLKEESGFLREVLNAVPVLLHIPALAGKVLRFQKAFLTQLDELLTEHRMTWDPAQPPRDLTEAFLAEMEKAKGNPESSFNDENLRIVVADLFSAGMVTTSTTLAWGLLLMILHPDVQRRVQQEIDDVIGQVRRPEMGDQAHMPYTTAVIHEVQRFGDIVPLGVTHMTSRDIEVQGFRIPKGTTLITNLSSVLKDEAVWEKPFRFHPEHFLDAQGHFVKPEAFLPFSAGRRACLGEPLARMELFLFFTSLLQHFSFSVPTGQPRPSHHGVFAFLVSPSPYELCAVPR

[10] = Oral bioavailability in beagle dog at 5 mg/kg; assay type: ADME, organism-based, Canis lupus familiaris; details: in vivo
[11] = tested on: MDR1; assay: Apparent permeability from basal to apical side of pig LLCPK1 cells expressing MDR1; assay type: ADME, cell-based, Sus scrofa; details: LLC-PK1
[12] = tested on: Mus musculus; assay: Antialzheimer activity in CD1 mouse assessed as amyloid beta 42 level in brain at 30 mg/kg, po at 8 hrs by ELISA relative to control; assay type: functional
In short: (§4)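 Male CD1 SPF mice, fasted overnight, got a single oral dose of 10 or 30 mg/kg. At each time point the right brain hemisphere was homogenized in 0.4% DEA/50 mM NaCl with protease inhibitors and spun at 221300g for 50 min. The supernatant was neutralized with Tris-HCl pH 6.8. Aβ38 or Aβ42 was read by sandwich ELISA with a fluorogenic peroxidase substrate (ex 320/em 420 nm). Results are mean % change versus T = 0 h, n = 4.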

[13] = Plasma concentration in beagle dog at 20 mg/kg, po at 8 hrs; assay type: ADME, organism-based, Canis lupus familiaris; design: dose 20 mg/kg, route oral
[14] = tested on: Rattus norvegicus; assay: Antialzheimer activity in Sprague-Dawley rat assessed as amyloid beta 38 level in CSF at 10 mg/kg, po at 2 hrs by ELISA relative to control; assay type: functional
In short: as §3

[15] = tested on: Mus musculus; assay: Antialzheimer activity in CD1 mouse assessed as amyloid beta 42 level in brain at 30 mg/kg, po at 24 hrs by ELISA relative to control; assay type: functional
In short: as §4

[16] = Drug uptake in CD1 mouse brain at 10 mg/kg, po at 4 hrs by LC-MS/MS analysis; assay type: ADME, organism-based; design: dose 10 mg/kg, route oral; details: read-out: Drug uptake
In short: as §2

[17] = tested on: Liver microsomes; assay: Drug metabolism in human liver microsome assessed as reactive metabolite formation by cyanide-trapping assay; assay type: ADME
[18] = tested on: Mus musculus; assay: Inhibition of gamma-secretase in CD1 mouse assessed as total amyloid beta level in brain at 30 mg/kg, po at 24 hrs by ELISA relative to control; assay type: functional; design: scale not given: the % may be the effect or the level left
In short: as §1

[19] = tested on: Rattus norvegicus; assay: Antialzheimer activity in Sprague-Dawley rat assessed as amyloid beta 38 level in brain at 10 mg/kg, po at 2 hrs by ELISA relative to control; assay type: functional
In short: as §3

[20] = tested on: Mus musculus; assay: Antialzheimer activity in po dosed CD1 mouse assessed as amyloid beta 42 level in brain at 4,8 and 24 hrs by ELISA; assay type: functional, organism-based
In short: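 Overnight-fasted male CD1 SPF mice got one oral dose (10 or 30 mg/kg) formulated in 20% Captisol in water. Right brain hemisphere was homogenized in 0.4% DEA/50 mM NaCl with protease inhibitors and spun at 221300g. Supernatant was neutralized with Tris-HCl pH 6.8. Aβ42 was measured by ELISA (C-terminal JRF/cAβ42/26 capture, fluorogenic peroxidase read ex 320/em 420 nm). Values are mean % change vs T = 0 h, n = 4.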

[21] = tested on: Rattus norvegicus; assay: Antialzheimer activity in Sprague-Dawley rat assessed as amyloid beta 42 level in CSF at 10 mg/kg, po at 2 hrs by ELISA relative to control; assay type: functional
In short: as §3

[22] = tested on: Mus musculus; assay: Antialzheimer activity in CD1 mouse assessed as amyloid beta 42 level in brain at 10 mg/kg, po at 4 hrs by ELISA relative to control; assay type: functional
In short: as §4

[23] = tested on: Mus musculus; assay: Antialzheimer activity in CD1 mouse assessed as amyloid beta 38 level in brain at 30 mg/kg, po at 4 hrs by ELISA relative to control; assay type: functional
In short: as §4

[24] = Fraction unbound in mouse plasma; assay type: ADME, cell-free
[25] = tested on: Brain; assay: Drug uptake in CD1 mouse brain at 10 mg/kg, po at 24 hrs by LC-MS/MS analysis; assay type: ADME, organism-based; design: dose 10 mg/kg, route oral; details: in vivo, BLD = below limit of detection
In short: as §2

[26] = tested on: Mus musculus; assay: Antialzheimer activity in CD1 mouse assessed as amyloid beta 38 level in brain at 30 mg/kg, po at 8 hrs by ELISA relative to control; assay type: functional
In short: as §4

[27] = tested on: Rattus norvegicus; assay: Antialzheimer activity in Sprague-Dawley rat assessed as amyloid beta 38 level in CSF at 10 mg/kg, po at 25 hrs by ELISA relative to control; assay type: functional
In short: as §3

COc1nc(Nc2cccc3c2nc(-c2ccc(F)cc2)n3C)ccc1-n1cnc(C)c1
Activity [1]: 64% | IC50 [2]: 8.7 µM | Activity [3]: 94% | concentration at 24 h [4]: 40 nM | concentration at 24 h [5]: 440 nM | Activity [6]: 929% | IC50 [7]: 0.016 µM | Activity [8]: 502% | IC50 [9]: 3.6 µM | bioavailability [10]: 64% | Papp B→A [11]: 4 ×10⁻⁶ cm/s | Activity [12]: 29% | concentration at 8 h [13]: 1700 nM | Activity [14]: 162% | Activity [15]: 77% | concentration at 4 h [16]: 2800 nM | Drug metabolism [17]: Not Active | Activity [18]: 104% | Activity [19]: 149% | Activity [20]: Dose-dependent effect | Activity [21]: 65% | Activity [22]: 49% | Activity [23]: 165% | fraction unbound [24]: 0.0004 | Drug uptake [25]: BLD | Activity [26]: 156% | Activity [27]: 110%
